MPTP inh: blocks calcium-induced mitochondrial swelling; isolated mouse mitochondria, Ca2+ swelling absorbance, 30 min; inhibition, % at 10 µM; 1.4% of 360,000 active; AID 602449;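 active = inhibition of 50% or more, scaled per plate between neutral and stimulator controls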
MC4R antag cAMP: human MC4R antagonism in cAMP assay; inhibition, % at 6.5 µM; MC4R-expressing cells, MTII-stimulated cAMP, LANCE TR-FRET; P32245; 0.48% of 360,000 active;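 active = inhibition above its plate's cutoff, the mean of tested wells on that plate plus 3 SD, cut at about 29% in these data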
Target sequence (P32245 whole entry, looked up): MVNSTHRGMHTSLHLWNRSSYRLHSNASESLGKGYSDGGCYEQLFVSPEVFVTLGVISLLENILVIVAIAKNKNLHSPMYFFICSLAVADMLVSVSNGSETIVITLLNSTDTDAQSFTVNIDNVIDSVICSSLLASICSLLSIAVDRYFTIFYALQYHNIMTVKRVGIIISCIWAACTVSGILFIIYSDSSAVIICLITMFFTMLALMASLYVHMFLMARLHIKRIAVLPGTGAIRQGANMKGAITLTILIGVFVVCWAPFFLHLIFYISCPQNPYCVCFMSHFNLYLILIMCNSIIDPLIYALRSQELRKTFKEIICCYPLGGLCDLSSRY
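System: U2OS cells stably expressing human melanocortin 4 receptor (MC4R). Reagent: Melanotan II challenge after compound preincubation. Doses: 6.5 µM. Times: 30-min compound, 1-h challenge, 1-h detection, room temperature. Measured by: TR-FRET with Eu-cAMP and labeled anti-cAMP, 671 nm. Replicates: singlicate.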
ATG4B inhibitor: inhibitors of human ATG4B cysteine protease | ATG4B cleavage of LC3-PLA2, NBD-HPC fluorescence, 1 h | 0.51% of 340,000 active | Q9Y4P1 | inhibition, % at 8.33 µM | AID 504462; in the data active = inhibition above about 40%
SMARCA2 activ: activators of SMARCA2 function. MG213 cells, MMTV-luciferase reporter, dexamethasone, overnight. 1% of 370,000 active. AID 652017. activation, % at 9.1 µM; in the data active = activation above about 7.8%
MC4R barr agon: activates human MC4R beta-arrestin recruitment | P32245 | 0.98% of 360,000 active | activation, % at 8.9 µM | U2OS MC4R beta-arrestin complementation, luminescence; percent of melanotan II response, DMSO zero;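 active = activation above a per-plate cutoff, the mean activation of sample wells on that plate plus 3 SD, cut at about 8% in these data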
A number is an active result; . = inactive; / = not tested or not shown. Only some compounds are listed: those with a hit (about 4.1% of all), similar ones and a draw of the others.

SMILES	MPTP inh	MC4R antag cAMP	ATG4B inhibitor	SMARCA2 activ	MC4R barr agon
C[C@H]1C2CC(OC(=O)Nc3cccc(Cl)c3)C(C2)[C@H]2CCCCN21 (stereo not given in full)	/	/	/	.	/
O=C(CSc1ccc(Cl)cc1)Nc1ccc(-c2nc3ccccc3[nH]2)cc1	.	.	.	.	10.2
O=C(NCCC1=CCCCC1)C1CCN(S(=O)(=O)c2ccccc2[N+](=O)[O-])CC1	/	/	/	.	/
c1cncc(-c2csc(-c3cccnc3)n2)c1	.	.	.	.	.
Oc1c(Br)cc(Br)cc1C=NCc1ccc(F)cc1	.	.	73.8	.	.
Nc1nonc1-c1nc2ccccc2n1Cc1ccc(F)cc1Cl	.	.	.	.	.
Cc1ccccc1NC(=O)C1C2/C=C\CCCCC21 (stereo not given)	.	.	.	.	8.8
Cc1ccc(NC(=O)C(=O)NCCOc2ccc(Cl)cc2)c(C)c1	.	.	.	.	8.8
CCOC(=O)Cc1cc(-c2ccc(OC)cc2)nc2ccc3ccccc3c12	.	.	.	.	.
CCn1cnc2cc(NC(=O)c3ccc(C)cc3)ccc21	.	.	.	7.9	.
OC1(c2cccc(C(F)(F)F)c2)CCN(c2ccc(-c3ccccc3)nn2)CC1	.	.	.	.	9.2
COc1cc(C=NN2CCN(C(c3ccccc3)c3ccccc3)CC2)cc(OC)c1OC(C)=O	/	/	/	.	/
COc1ccc(NC(=O)C2CCCN2S(=O)(=O)c2ccc3c(c2)CCC(=O)N3)c(OC)c1 (stereo not given)	.	.	.	7.9	.
CCOC(=O)Cn1nc(-c2ccccc2)c2cnc3ccc(CC)cc3c21	.	.	.	.	8.4
O=C(NC(=S)Nc1ccccc1N1CCCCC1)c1ccccc1	.	.	.	.	9.1
CN(C)CCC(=O)c1ccc2c(c1)OCO2	.	33.4	.	.	.
O=C(CCNC(=O)c1ccco1)Nc1ccc(OC(F)F)c(Cl)c1	.	.	.	.	.
Cc1ccc(OC2CCN(C(=O)[C@@H](Cc3ccccc3)NC(=O)[C@H]3O[C@@H](n4ccc(=O)[nH]c4=O)[C@H](O)[C@@H]3O)CC2)cc1	/	/	/	.	/
C=CCNC(=O)c1cnc2n(c1=O)CCS2	.	.	.	7.9	.
Cc1cccc(OCCCC(=O)Nc2ccc(N3CCCCC3)cc2)c1	.	.	.	.	11.2
Cn1nc(C(=O)Nc2ccccc2Cl)cc1C(=O)Nc1ccccc1Cl	.	.	.	.	9.3
CCOc1ccc(-n2c(N)c(-c3nc4ccccc4[nH]3)sc2=S)cc1	.	.	.	.	8.8
N#Cc1ccc(-c2ccc(F)cc2)nc1Oc1ccc(F)cc1	.	.	.	.	9.3
Cc1[nH]c2ccc(-c3nnc(SCC(=O)c4ccc(F)cc4)o3)cc2c1C	.	.	.	12.3	.
Cc1cc(C)cc(NC(=O)Cc2ccc(S(=O)(=O)N3CCCC3)s2)c1	.	.	.	.	.
SMILES	MPTP inh	MC4R antag cAMP	ATG4B inhibitor	SMARCA2 activ	MC4R barr agon
COc1ccccc1NC(=O)c1ccccc1NS(=O)(=O)c1cccs1	.	.	.	.	.
CCOC(=O)c1cc2c(=O)c3ccccc3oc2nc1C	.	.	.	.	.
Nn1c(SCC(=O)Nc2ccc(OCc3ccccc3)cc2)nnc1-c1cc(-c2ccccc2)n[nH]1	/	/	/	.	/
c1ccc(Cn2c3ccccc3c3nnc(SCCN4CCCCC4)nc32)cc1	.	.	.	7.9	.
O=C(Nc1ccccc1)N1CCC(O)(c2cccc(C(F)(F)F)c2)CC1	.	.	.	.	.
COc1ccc(NC(=O)N(C)C[C@H]2OCc3cn(nn3)CCCC(=O)N([C@H](C)CO)C[C@@H]2C)cc1	/	/	/	.	/
Oc1ccc(Br)cc1/C=N/NC(=S)NCCc1ccccc1	.	.	.	.	.
CCNC(=O)N1C[C@H]2CON(C)[C@H]2C[C@H]1c1ccc(N2CCCCC2)cc1	/	/	/	.	/
Cc1ccc(NS(=O)(=O)c2c(C(=O)N3CCOCC3)c(C)n(C)c2C)cc1	.	.	.	.	.
O=C(Nc1cc(S(=O)(=O)N2CCOCC2)ccc1O)c1ccc(NS(=O)(=O)c2ccc(Cl)s2)cc1	.	.	.	.	.
COC(=O)c1cc2c(c3c4cc(F)ccc4n(S(=O)(=O)c4ccc(OC)cc4)c13)C(=O)N(Cc1ccccc1OC)C2	/	/	/	.	/
CN(C)c1ccc(C#Cc2ccc3cc(CCO)oc(=O)c3c2)cc1	.	43	.	/	.
COC(=O)[C@]12C[C@H](CC(=O)NCc3ccc(C)o3)C(=O)N(Cc3cccc4ccccc34)C1=C[C@H](C(C)(C)C)O[C@@H]2C	/	/	/	.	/
CC1CCCN(C(=O)c2ccc(S(=O)(=O)N3CCC(c4nc5ccccc5s4)CC3)cc2)C1 (stereo not given)	.	.	.	.	.
Cn1c(-c2ccccc2)c(C(=O)CCl)c2ccccc21	.	.	.	.	12
CCC(CC)NC(=O)CO/N=C/c1ccc(Cl)cc1Cl	.	.	.	7.9	.
CCCOc1ccc(NC(=O)C2CC(=O)N/C(=N/N=C(C)/C=C/c3ccc(N(C)C)cc3)S2)cc1 (stereo not given)	.	.	.	9.3	.
CCOc1ccc(CCNC(=O)c2cc([N+](=O)[O-])ccc2N2CCOCC2)cc1OCC	.	.	.	7.9	.
Cc1ccccc1NC1=C/C(=N\S(=O)(=O)c2cccs2)c2ccccc2C1=O	.	.	95	.	.
C=CCn1c(C)cc(C(=O)Cn2nc(C(=O)O)c3ccccc3c2=O)c1C	.	.	.	7.9	.
CCCCCC[C@@H](CC)CN(C(=O)Oc1ccccc1)c1ccccc1	/	/	/	.	/
Cc1c(Cl)cccc1NC(=S)NCC(C)C	.	.	.	.	.
O=c1c2ccccc2[nH]n1[C@@H](Cc1ccccc1)Cn1cc(-c2ccc(-c3ccccc3)cc2)nn1	/	/	/	.	/
COC(=O)c1ccccc1-c1ccc(C(c2c(C)[nH][nH]c2=O)c2c(C)[nH][nH]c2=O)o1	.	.	.	7.9	.
N#Cc1ccc(OC[C@@H](O)CN2CCC(C(O)(c3ccccc3)c3ccccc3)CC2)cc1F	/	/	/	.	/
SMILES	MPTP inh	MC4R antag cAMP	ATG4B inhibitor	SMARCA2 activ	MC4R barr agon
COC(=O)c1cc(NC(=O)c2ccc(-c3ccccc3)cc2)ccc1Cl	.	.	.	.	9.3
COc1ccc(OC)c(/C=C/C(=O)Nc2ccc3c(c2)CCC3)c1	.	.	.	.	.
C#CCN1C(=O)[C@]2(NCCc3c2[nH]c2ccc(OC)cc32)c2ccccc21	/	/	/	.	/
Cc1cccc2nc(-c3cccc(NC(=O)Cc4ccccc4)c3)cn12	.	.	.	13	.
COc1ccc(CNS(=O)(=O)/C=C/c2ccc(OC)cc2CNC(=O)OC(C)(C)C)cc1	/	/	/	.	/
COc1ccc([C@H]2OC(=O)C[C@H]2C(=O)N2CCCC2)cc1OC	/	/	/	.	/
CCOC(=O)N1CCc2c(sc3c2C(=O)NC(c2ccccc2)N3)C1 (stereo not given)	.	.	.	/	9.0
